Laboratory results from ChEMBL document CHEMBL3616442, “Unconventional Knoevenagel-type indoles: Synthesis and cell-based studies for the identification of pro-apoptotic agents” (Eur J Med Chem, 2015).

Key:
[1] = system: OVCAR-8; assay: Growth inhibition of human OVCAR8 cells after 48 hrs by sulforhodamine B assay; assay type: functional; conditions: OVCAR-8, 48 h
[2] = system: OVCAR-4; assay: Growth inhibition of human OVCAR4 cells after 48 hrs by sulforhodamine B assay; assay type: functional; conditions: OVCAR-4, 48 h
Method in brief: (§1)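 NCI 60-cell-line screen. Compounds tested at five 10-fold dilutions from 10^-4 to 10^-8 M. Cells exposed for the last 48 h of a 72 h incubation, growth estimated by sulforhodamine B protein assay. GI50 is the concentration giving 50% growth inhibition. Values beyond the tested range are expressed as greater or lesser than the extreme concentration.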

[3] = system: U-251; assay: Growth inhibition of human U251 cells after 48 hrs by sulforhodamine B assay; assay type: functional; conditions: U-251, 48 h
[4] = system: CCRF-CEM; assay: Growth inhibition of human CCRF-CEM cells after 48 hrs by sulforhodamine B assay; assay type: functional; method in brief: as §1
[5] = system: M14; assay: Growth inhibition of human M14 cells after 48 hrs by sulforhodamine B assay; assay type: functional; conditions: M14, 48 h; method in brief: as §1
[6] = system: IGROV-1; assay: Growth inhibition of human IGROV1 cells after 48 hrs by sulforhodamine B assay; assay type: functional; conditions: IGROV-1, 48 h; method in brief: as §1
[7] = system: A498; assay: Growth inhibition of human A498 cells after 48 hrs by sulforhodamine B assay; assay type: functional; conditions: A498, 48 h; method in brief: as §1
[8] = system: NCI-H522; assay: Growth inhibition of human NCI-H522 cells after 48 hrs by sulforhodamine B assay; assay type: functional; conditions: NCI-H522, 48 h; method in brief: as §1
[9] = system: SNB-75; assay: Growth inhibition of human SNB75 cells after 48 hrs by sulforhodamine B assay; assay type: functional; conditions: SNB-75, 48 h
[10] = system: SF-268; assay: Growth inhibition of human SF268 cells after 48 hrs by sulforhodamine B assay; assay type: functional; conditions: SF-268, 48 h
[11] = Growth inhibition of human RXF393 cells after 48 hrs by sulforhodamine B assay; assay type: functional; conditions: RXF 393, 48 h
[12] = system: HT-29; assay: Growth inhibition of human HT-29 cells after 48 hrs by sulforhodamine B assay; assay type: functional; conditions: HT-29, 48 h; method in brief: as §1
[13] = system: A549; assay: Growth inhibition of human A549 cells after 48 hrs by sulforhodamine B assay; assay type: functional; conditions: A549, 48 h; method in brief: as §1
[14] = system: MDA-MB-468; assay: Growth inhibition of human MDA-MB-468 cells after 48 hrs by sulforhodamine B assay; assay type: functional; conditions: MDA-MB-468, 48 h; method in brief: as §1
[15] = Growth inhibition of human HOP92 cells after 48 hrs by sulforhodamine B assay; assay type: functional; conditions: HOP-92, 48 h; method in brief: as §1
[16] = system: SW-620; assay: Growth inhibition of human SW620 cells after 48 hrs by sulforhodamine B assay; assay type: functional; conditions: SW-620, 48 h
[17] = system: OVCAR-5; assay: Growth inhibition of human OVCAR5 cells after 48 hrs by sulforhodamine B assay; assay type: functional; conditions: OVCAR-5, 48 h
[18] = system: 786-0; assay: Growth inhibition of human 786-0 cells after 48 hrs by sulforhodamine B assay; assay type: functional; conditions: 786-0, 48 h; method in brief: as §1
[19] = system: MDA-MB-435; assay: Growth inhibition of human MDA-MB-435 cells after 48 hrs by sulforhodamine B assay; assay type: functional; conditions: MDA-MB-435, 48 h; method in brief: as §1
[20] = system: UACC-257; assay: Growth inhibition of human UACC257 cells after 48 hrs by sulforhodamine B assay; assay type: functional; conditions: UACC-257, 48 h
[21] = system: SK-MEL-28; assay: Growth inhibition of human SK-MEL-28 cells after 48 hrs by sulforhodamine B assay; assay type: functional; conditions: SK-MEL-28, 48 h
[22] = system: SR; assay: Growth inhibition of human SR cells after 48 hrs by sulforhodamine B assay; assay type: functional
[23] = system: HCT-116; assay: Growth inhibition of human HCT116 cells after 48 hrs by sulforhodamine B assay; assay type: functional; conditions: HCT-116, 48 h; method in brief: as §1
[24] = Growth inhibition of human EKVX cells after 48 hrs by sulforhodamine B assay; assay type: functional; method in brief: as §1
[25] = system: NCI-H322M; assay: Growth inhibition of human NCI-H322M cells after 48 hrs by sulforhodamine B assay; assay type: functional; method in brief: as §1
[26] = system: HCT-15; assay: Growth inhibition of human HCT15 cells after 48 hrs by sulforhodamine B assay; assay type: functional; conditions: HCT-15, 48 h; method in brief: as §1
[27] = system: T47D; assay: Growth inhibition of human T47D cells after 48 hrs by sulforhodamine B assay; assay type: functional
[28] = Growth inhibition of human BT549 cells after 48 hrs by sulforhodamine B assay; assay type: functional; conditions: BT-549, 48 h; method in brief: as §1
[29] = system: NCI-H226; assay: Growth inhibition of human NCI-H226 cells after 48 hrs by sulforhodamine B assay; assay type: functional; conditions: NCI-H226, 48 h; method in brief: as §1
[30] = system: HL-60(TB); assay: Growth inhibition of human HL-60(TB) cells after 48 hrs by sulforhodamine B assay; assay type: functional; conditions: HL-60, 48 h
Method in brief: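 NCI 60-cell-line screen, HL-60(TB) included. Compound given at five 10-fold dilutions from 10^-4 to 10^-8 M. Cells exposed for the last 48 h of a 72 h incubation. Growth or viability estimated by sulforhodamine B protein assay. GI50 is the concentration giving 50% growth inhibition. Values outside the tested range are reported as greater or less than the highest or lowest concentration.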

[31] = Growth inhibition of human NCI-ADR-RES cells after 48 hrs by sulforhodamine B assay; assay type: functional; method in brief: as §1
[32] = Growth inhibition of human SF539 cells after 48 hrs by sulforhodamine B assay; assay type: functional; conditions: SF-539, 48 h
[33] = Growth inhibition of human Hs 578T cells after 48 hrs by sulforhodamine B assay; assay type: functional; method in brief: as §1
[34] = system: KM12; assay: Growth inhibition of human KM12 cells after 48 hrs by sulforhodamine B assay; assay type: functional; conditions: KM12, 48 h; method in brief: as §1
[35] = system: SNB-19; assay: Growth inhibition of human SNB19 cells after 48 hrs by sulforhodamine B assay; assay type: functional; conditions: SNB-19, 48 h
[36] = system: HOP-62; assay: Growth inhibition of human HOP62 cells after 48 hrs by sulforhodamine B assay; assay type: functional; conditions: HOP-62, 48 h; method in brief: as §1
[37] = Growth inhibition of human LOXIMVI cells after 48 hrs by sulforhodamine B assay; assay type: functional; conditions: LOX IMVI; method in brief: as §1
[38] = system: NCI-H460; assay: Growth inhibition of human NCI-H460 cells after 48 hrs by sulforhodamine B assay; assay type: functional; conditions: NCI-H460, 48 h; method in brief: as §1
[39] = Growth inhibition of human SF295 cells after 48 hrs by sulforhodamine B assay; assay type: functional; conditions: SF-295, 48 h
[40] = system: MT4; assay: Antiproliferative activity against human MT4 cells after 96 hrs by MTT assay; assay type: functional, cell-based; conditions: MT4, 96 h
Method in brief: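 Exponentially growing MT-4 cells (CD4+ human T-cells carrying integrated HTLV-1 genome), seeded at 1×10^5 cells/mL in RPMI-1640 with 10% FCS and antibiotics. Serial dilutions of compound (DMSO stock 100 mM, diluted in medium), 37 °C, 5% CO₂, 96 h. Viability read by MTT. 50% inhibition versus untreated controls by linear regression. Mean ± SD of three independent determinations.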

[41] = system: OVCAR-3; assay: Growth inhibition of human OVCAR3 cells after 48 hrs by sulforhodamine B assay; assay type: functional; conditions: OVCAR-3, 48 h; method in brief: as §1
[42] = system: SK-MEL-5; assay: Growth inhibition of human SK-MEL-5 cells after 48 hrs by sulforhodamine B assay; assay type: functional; conditions: SK-MEL-5, 48 h
[43] = system: K562; assay: Growth inhibition of human K562 cells after 48 hrs by sulforhodamine B assay; assay type: functional; conditions: K562, 48 h; method in brief: as §1

COC(=O)/C(=C\c1c(-c2ccccc2)[nH]c2ccccc12)S(C)(=O)=O
GI50 [1]: 6.3 µM
GI50 [2]: 6.2 µM
GI50 [3]: 3600 nM
GI50 [4]: 7600 nM
GI50 [5]: 3300 nM
GI50 [6]: 1700 nM
GI50 [7]: 6600 nM
GI50 [8]: 3.1 µM
GI50 [9]: 2300 nM
GI50 [10]: 4.3 µM
GI50 [11]: 7.2 µM
GI50 [12]: 3600 nM
GI50 [13]: 5.3 µM
GI50 [14]: 5400 nM
GI50 [15]: 6.6 µM
GI50 [16]: 2900 nM
GI50 [17]: 19.6 µM
GI50 [18]: 7.5 µM
GI50 [19]: 671 nM
GI50 [20]: 11.2 µM
GI50 [21]: 6 µM
GI50 [22]: 8.1 µM
GI50 [23]: 4200 nM
GI50 [24]: 8.9 µM
GI50 [25]: 7.4 µM
GI50 [26]: 2400 nM
GI50 [27]: 2800 nM
GI50 [28]: 4.3 µM
GI50 [29]: 5 µM
GI50 [30]: 3400 nM
GI50 [31]: 3300 nM
GI50 [32]: 3100 nM
GI50 [33]: 3.5 µM
GI50 [34]: 1500 nM
GI50 [35]: 8.7 µM
GI50 [36]: 10.7 µM
GI50 [37]: 5.1 µM
GI50 [38]: 3500 nM
GI50 [39]: 3100 nM
EC50 [40]: 400 nM
GI50 [41]: 1900 nM

CC(=O)/C(=C\c1c(-c2ccccc2)[nH]c2ccccc12)S(=O)(=O)c1ccccc1
GI50 [1]: 2.5 µM
GI50 [2]: 3.7 µM
GI50 [3]: 1200 nM
GI50 [4]: 1400 nM
GI50 [5]: 521 nM
GI50 [6]: 1500 nM
GI50 [7]: 2000 nM
GI50 [8]: 1.3 µM
GI50 [9]: 1700 nM
GI50 [10]: 3.4 µM
GI50 [11]: 1.3 µM
GI50 [12]: 589 nM
GI50 [13]: 7.2 µM
GI50 [14]: 1700 nM
GI50 [15]: 5.9 µM
GI50 [16]: 778 nM
GI50 [17]: 2 µM
GI50 [18]: 1.6 µM
GI50 [19]: 295 nM
GI50 [20]: 2.2 µM
GI50 [21]: 2 µM
GI50 [23]: 754 nM
GI50 [24]: 3.3 µM
GI50 [42]: 832 nM
GI50 [25]: 6.1 µM
GI50 [26]: 836 nM
GI50 [27]: 1400 nM
GI50 [28]: 1.9 µM
GI50 [29]: 1.9 µM
GI50 [30]: 1700 nM
GI50 [43]: 442 nM
GI50 [31]: 520 nM
GI50 [32]: 1300 nM
GI50 [33]: 5 µM
GI50 [34]: 1000 nM
GI50 [35]: 6.1 µM
GI50 [36]: 1.2 µM
GI50 [37]: 1.4 µM
GI50 [38]: 1100 nM
GI50 [39]: 2400 nM
EC50 [40]: 400 nM
GI50 [41]: 1600 nM

N#CC(C#N)=Cc1c(-c2ccccc2)[nH]c2ccccc12
GI50 [1]: 6 µM
GI50 [2]: 5.2 µM
GI50 [3]: 1200 nM
GI50 [4]: 2400 nM
GI50 [5]: 1900 nM
GI50 [6]: 757 nM
GI50 [7]: 3000 nM
GI50 [8]: 9.6 µM
GI50 [9]: 2000 nM
GI50 [10]: 13.4 µM
GI50 [11]: 3.3 µM
GI50 [12]: 526 nM
GI50 [13]: 4.6 µM
GI50 [14]: 1000 nM
GI50 [15]: 7.7 µM
GI50 [16]: 539 nM
GI50 [17]: 19.7 µM
GI50 [18]: 8.6 µM
GI50 [19]: 246 nM
GI50 [20]: 28.1 µM
GI50 [21]: 5.1 µM
GI50 [23]: 2300 nM
GI50 [24]: 5.8 µM
GI50 [42]: 1100 nM
GI50 [25]: 11.4 µM
GI50 [26]: 971 nM
GI50 [27]: 4600 nM
GI50 [28]: 9.4 µM
GI50 [29]: 4.1 µM
GI50 [30]: 1800 nM
GI50 [43]: 478 nM
GI50 [31]: 826 nM
GI50 [32]: 2100 nM
GI50 [33]: 2.3 µM
GI50 [34]: 684 nM
GI50 [35]: 5.7 µM
GI50 [36]: 11.3 µM
GI50 [37]: 3.3 µM
GI50 [38]: 2100 nM
GI50 [39]: 1600 nM
EC50 [40]: 400 nM
GI50 [41]: 1800 nM
